Compounds with a hit are over-represented: about 3.1% of the library has one in this group of screens.
UHRF1 binding – human UHRF1 methylated DNA binding inhibitors. AID 687016. 370,000 tested, 0.75% active. UHRF1 binding to methylated oligo, TR-FRET. inhibition, % at 4.4 µM; in the data active = inhibition above about 21%;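 also: UHRF1 SRA domain binding a hemimethylated CpG hairpin DNA probe; 0% = median of test compound wells and 100% = reference inhibitor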
RBBP9 inhibitor – blocks human serine hydrolase RBBP9. recombinant RBBP9, FP-Rh probe fluorescence polarization. AID 1515. inhibition, % at 7.94 µM. 220,000 tested, 0.2% active. O75884;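 active = inhibition above the campaign mean of all tested compounds plus 3 SD, cut at about 14% in these data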;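 also: plate controls were DMSO wells with RBBP9 for no effect and wells lacking RBBP9 protein for full effect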
Target sequence (O75884 whole entry, looked up): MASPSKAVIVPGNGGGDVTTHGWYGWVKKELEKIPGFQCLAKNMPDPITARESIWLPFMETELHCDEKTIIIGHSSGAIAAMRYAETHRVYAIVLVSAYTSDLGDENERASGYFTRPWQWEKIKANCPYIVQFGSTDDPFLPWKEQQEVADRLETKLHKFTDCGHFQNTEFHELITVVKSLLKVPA
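Assay system: recombinant human RBBP9; Reagent: Serine-hydrolase probe FP-Rh, 375 nM pre-mixing; Doses: 7.94 µM single dose, 0.794% DMSO; Incubation: 30 min then 45 min, 25 °C; Detection: fluorescence polarization (mP), excitation 525 nm, emission 598 nm; Evaluation: percent inhibition from mP, scaled between DMSO and no-protein wells.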
LEDGF integ inh – blocks HIV-1 LEDGF/p75-dependent DNA integration; inhibition, % at 3.7 µM; 370,000 tested, 0.64% active; TR-FRET IN-LEDGF/p75 DNA integration, Eu/Cy5;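 active = inhibition above the screen-wide mean plus 3 SD, cut at about 13% in these data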;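 also: signal is the Cy5 over europium emission ratio at 671 and 618 nm; 0% = plate median of compound wells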
MBD2 DNA inh – MBD2-methylated oligo binding inhibition; Q9UBB5; TR-FRET, MBD2 binding to methylated oligonucleotide; inhibition, % at 4.4 µM; 370,000 tested, 0.31% active; AID 686964; in the data active = inhibition above about 13%
PRMT1 inh – blocks human protein arginine methyltransferase 1; Q99873; recombinant PRMT1, activity-based probe fluorescence polarization; inhibition, % at 2.79 µM; 370,000 tested, 1.3% active; AID 652257;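 active = inhibition above about 21% made by adding two undisclosed values, limit read from the data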
ABHD5-PLIN5 inh – inhibitors of human ABHD5-perilipin-5 interaction; 360,000 tested, 0.78% active; AID 602281; Q00G26+Q8WTS1; inhibition, % at 4 µM; Split G. princeps luciferase complementation, luminescence, 4 h;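 active = inhibition above the mean inhibition across every tested compound plus 3 SD, cut at about 22% in these data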;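 also: 0% = DMSO only wells and the 100% control is not disclosed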
PRMT1 confirm – PRMT1 (human) inhibition, FP confirmation; AID 687036; inhibition, % at 2.79 µM; recombinant His-PRMT1, activity-based probe fluorescence polarization; 3,300 tested, 42% active; shares compounds with PRMT1 inh;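 active = mean inhibition across replicates above the hit cutoff derived for the earlier primary screen, cut at about 22% in these data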
Active calls of the source: *; . = no result given.

SMILES	UHRF1 binding	RBBP9 inhibitor	LEDGF integ inh	MBD2 DNA inh	PRMT1 inh	ABHD5-PLIN5 inh	PRMT1 confirm
O=C(O)c1ccc(N2C(=O)CC(N3CCC(c4nc5ccccc5[nH]4)CC3)C2=O)cc1 (stereo not drawn)	-0.1	1.8	1.4	0.0	8.9	4.4	.
Cc1nn(-c2ccccc2)c2sc(C(=O)NCCc3ccccc3)cc12	-0.7	.	-1.5	-2.9	-3.2	.	.
CC(C(=O)NC1C(=O)N2C(C(=O)O)=C(CSc3nnnn3C)CSC12)n1cc(Cl)cn1 (stereo not drawn)	0.8	-6.1	0.6	-6.2	30.4*	10.2	8.8
C/C=C\C(=O)Nc1cccc(C2=NOC3(C2)C[C@@H](C(N)=O)N(C(=O)C2(C)CC2)C3)c1 (stereo partly drawn)	3.6	.	2.1	3.5	1.1	6.3	.
COc1ccc(N2CCN(CCCNC(=O)Cn3c(=O)c4cccn4c4cccnc43)CC2)c(OC)c1	3.1	.	2.9	4.8	-0.2	.	.
Oc1cc2ccccc2cc1-c1n[nH]c(=S)o1	-1.6	6.6	0.0	-4.0	25.6*	-8.0	35.8*
CCOC(=O)C1CCCN(C(=O)CN2C(=O)c3ccccc3C2=O)C1 (stereo not drawn)	0.6	-7.2	-1.4	2.7	-2.6	-1.2	.
CSc1ccc(/C=C/C(=O)c2ccc(NC(=O)Cc3ccccc3)cc2)cc1	-3.0	-8.2	2.9	-0.7	-0.1	1.8	.
NC(=O)c1ccccc1N/C=C/C(=O)c1ccco1	-4.0	-8.1	-0.6	-5.2	2.7	-3.5	.
O=C(/C=C/c1ccc(-c2ccccc2)cc1)NC1=NCCS1	-2.9	.	0.3	-1.2	-1.9	.	.
Cc1ccc(-n2c(N)c(C(=O)N3CCN(C)CC3)sc2=S)cc1	0.6	1.6	-0.1	-3.2	85.9*	-14.0	71.0*
O=C1CC(N2CCC(c3nc4ccccc4[nH]3)CC2)C(=O)N1Cc1ccccc1 (stereo not drawn)	0.0	9.9	-5.4	-1.2	32.5*	-1.1	3.8
O=c1oc2cc(O)ccc2cc1-c1nc2ccccc2o1	-29.9	.	-1.5	-5.2	71.0*	-16.9	67.6*
Cn1c(N)c(C(=O)NCc2ccccc2)sc1=S	-1.6	-0.5	2.6	-3.2	25.6*	-19.8	13.8
N#Cc1c(N)sc(=S)c2c1CCCCC2	21.1*	-9.7	19.2*	10.0	40.5*	-15.5	36.4*
CCOc1ccc(CNC(=O)c2ccc3c(c2)N(CC)CCS3)cc1	0.7	.	-1.8	2.1	25.3*	-3.2	-1.3
O=C(O)CCCN1C(=O)/C(=C\c2ccc(-c3nc4ccccc4s3)o2)SC1=S	8.2	6.5	0.3	-3.2	49.2*	-4.7	12.4
COC(=O)C1=C(C)NC(=S)NC1c1ccc(-c2cc(Cl)ccc2Cl)o1 (stereo not drawn)	1.6	-7.3	0.2	-4.1	69.8*	5.0	18.9
O=[N+]([O-])c1cnc(Sc2ccncn2)c([N+](=O)[O-])c1	-5.4	.	3.2	-4.9	71.1*	-8.5	89.6*
O=C(Cc1ccccc1)Nc1nc(=O)c2ccccc2s1	0.8	-7.6	-0.4	-5.4	47.9*	-18.5	4.1
COc1ccc(Nc2c(-c3ccco3)nc3ccc(C)cn23)cc1	-2.2	0.2	-4.1	2.5	4.9	1.1	.
COc1ccc(C(=O)Cn2c(NCCCO)nc3ccccc32)cc1OC	0.4	.	-0.3	-1.5	47.5*	0.0	6.3
COc1ccc(/C=C(\C#N)C(=O)Nc2cccc3ncccc23)cc1OC	-7.5	-28.8	2.3	-7.9	2.9	4.6	.
O=C(O)CC(C(=O)O)N1C(=O)/C(=C/c2ccc(-c3nc4ccccc4s3)o2)SC1=S (stereo not drawn)	79.1*	-1.3	53.2*	34.4*	55.1*	-15.3	-14.6
CCN(C(=O)[C@@H](C1CC1)[C@@H](O)c1ccc(Cl)cc1)c1ccccc1	-2.3	.	2.9	-2.5	0.8	.	.
CC(=O)Oc1ccc2oc(/C=C/N(C)C)c([N+](=O)[O-])c2c1	-22.0	3.3	-0.9	-21.6	0.1	5.1	.
O=C(O)c1cccc(-n2c(O)c(C=C3N=c4ccccc4=N3)sc2=S)c1	-10.3	-6.7	-1.2	-10.8	31.0*	-12.6	5.2
Cc1ccc(C(=O)N2CCC[C@@H]2C(=O)N2CCC[C@H]2C(=O)NCc2ccccc2)cc1	-1.3	.	1.3	2.0	-0.1	.	.

From PubChem
